The text below walks through data of ChEMBL document CHEMBL1765020, “Synthesis and structure-affinity relationships of novel dibenzylideneacetone derivatives as probes for β-amyloid plaques” (J Med Chem, 2011).

The source made the active and inactive calls. The calls are words filed in the database; no cut-off is given here.

Test [1] is described as follows: Displacement of [125I]IMPY from amyloid beta (1 to 42) aggregate after 2 hrs by gamma counting. The gist of the method:
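Competition binding in 1 mL PBS (0.2 M, pH 7.4). Aggregated Aβ1-42 fibrils (60 nM final) with [125I]IMPY and inhibitor at 10^-5 to 10^-10 M, added in ethanol. Nonspecific binding was defined with 1 μM IMPY. Incubated 2 h at 37 °C with shaking, then vacuum-filtered through glass fibre filters and the bound fraction gamma-counted. IC50 was converted to Ki by Cheng-Prusoff; triplicate, mean ± SD.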
For orientation: In a radioligand displacement assay an active substance lowers the binding of a labelled ligand.

The species entered for test [2] is Mus musculus. Description: Binding affinity to amyloid beta (1 to 42) aggregate in APP/PS1 transgenic C57BL/6 mouse brain after 1 hr by autoradiography. Type of test: tissue-based. Conditions: C57BL6, tested as the 18F-labelled form. An outline of the steps:
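Paraffin brain sections from 12-month-old male C57BL6-APP/PS1 mice, with wild-type male C57BL6 controls, were deparaffinized through xylene and graded ethanol, then held 30 min in PBS (0.2 M, pH 7.4). Sections were incubated 1 h at room temperature with radiotracer (5 μCi/100 μL), washed 3 min in 40% ethanol, rinsed in water, dried and exposed to an imaging plate overnight.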

The species entered for test [3] is Mus musculus. Description: Binding affinity to amyloid beta (1 to 42) aggregate in APP/PS1 transgenic C57BL/6 mouse brain by Thioflavin S fluorescent staining assay. In kind it is tissue-based. Conditions: C57BL6, tested as the 18F-labelled form. The gist of the method: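 The same Tg mouse sections used for autoradiography were stained with thioflavin S to locate plaques. Fluorescence was viewed by microscope: excitation 400–440 nm, dichroic 455 nm, long-pass 470 nm.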

The target of test [4] is Amyloid-beta precursor protein (Homo sapiens) (UniProt P05067). Briefly: Binding affinity to amyloid beta (1 to 42) aggregate in Alzheimer disease patient brain by immunohistochemical staining using amyloid beta antibody. The conditions noted are these: tested as the 18F-labelled form. The gist of the method:
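Plaque presence and location in the AD patient temporal-lobe sections were confirmed by immunohistochemistry with monoclonal anti-Aβ1-42 antibody BC05.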

Amyloid-beta precursor protein (Homo sapiens), sequence (P05067 whole entry): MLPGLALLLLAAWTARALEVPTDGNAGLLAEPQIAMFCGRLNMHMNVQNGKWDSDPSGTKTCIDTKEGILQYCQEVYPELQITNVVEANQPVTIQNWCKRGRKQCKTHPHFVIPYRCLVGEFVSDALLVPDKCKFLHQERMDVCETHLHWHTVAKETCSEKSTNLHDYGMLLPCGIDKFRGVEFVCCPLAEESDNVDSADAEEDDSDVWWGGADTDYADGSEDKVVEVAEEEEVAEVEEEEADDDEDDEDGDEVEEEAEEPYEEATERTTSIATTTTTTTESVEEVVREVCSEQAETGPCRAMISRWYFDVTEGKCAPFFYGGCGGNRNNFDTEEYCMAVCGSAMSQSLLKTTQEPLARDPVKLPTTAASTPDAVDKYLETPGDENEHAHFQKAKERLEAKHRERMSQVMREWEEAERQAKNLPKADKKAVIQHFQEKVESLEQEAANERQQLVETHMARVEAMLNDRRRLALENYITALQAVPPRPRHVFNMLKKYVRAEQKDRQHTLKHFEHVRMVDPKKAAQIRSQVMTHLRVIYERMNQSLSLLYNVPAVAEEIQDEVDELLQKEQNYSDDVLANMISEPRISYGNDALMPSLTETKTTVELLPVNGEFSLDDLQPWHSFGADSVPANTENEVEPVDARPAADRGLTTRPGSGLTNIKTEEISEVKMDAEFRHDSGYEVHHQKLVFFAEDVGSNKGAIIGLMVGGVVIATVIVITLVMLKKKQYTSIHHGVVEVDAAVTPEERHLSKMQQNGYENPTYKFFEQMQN

In test [1], `CN(C)c1ccc(/C=C/C(=O)/C=C/c2ccc(OCCOCCOCCF)cc2)cc1` returned a Ki of 6.9 nM. Also, the result (in the test listed under Mus musculus [2]; in the test listed under Mus musculus [3]; in test [4]) was Active.

A word on the Ki: it is the equilibrium dissociation constant of an inhibitor or competing ligand from its target.
